PMC5222895 (Drugs & Aging, 2016)

Experiments:
Type in all cases: in vivo, human
[1] = Free serum insulin aspart pharmacokinetics after single subcutaneous dosing; conditions: single s.c. 0.2 U/kg
Outline: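 Same crossover dosing (0.2 U/kg s.c., fasted). Blood sampled before dosing, every 2 min to 20 min, every 5 min to 80 min, every 10 min to 2 h, every 15 min to 3 h, then 3.5–12 h. Free (PEG-precipitated) serum insulin aspart measured by validated specific ELISA, LLOQ 10 pmol/L. Pre-LLOQ concentrations imputed by compartmental modelling for initial AUC portion.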

[2] = test system: subjects with type 1 diabetes mellitus; test: Euglycaemic glucose clamp; conditions: single s.c. 0.2 U/kg
Outline: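 Single 0.2 U/kg s.c. dose into the lower abdominal wall in randomised two-visit crossover (3–12 day washout), elderly (≥65 y) and younger (18–35 y) T1DM subjects, morning after overnight fast. Euglycaemic clamp, BG target 5.5 mmol/L, up to 12 h. GIR logged every minute. Partial and total AUCGIR taken from raw profiles. Least square means; age-group ratios with 95% CI.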

[3] = test system: subjects with type 1 diabetes mellitus; test: Safety assessments
Outline: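 Monitored from dosing to follow-up 7–21 days after second dose: adverse events, injection-site local tolerability, hypoglycaemic episodes, laboratory safety, physical exam, vital signs, ECG. Hypoglycaemia confirmed if severe (ADA, third-party assistance) or plasma glucose <3.1 mmol/L. Summarised descriptively for subjects receiving at least one dose.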

[4] = elderly (≥65 years) T1DM, least square mean, n = 30
[5] = elderly and younger adults with T1DM, single s.c. 0.2 U/kg

insulin aspart
AUCIAsp,0-t, ratio of elderly/younger adults [95% CI] ([1]; age group ratio, T1DM): 1.32 [1.09–1.59]
C max, ratio of elderly/younger adults [95% CI] ([1]; age group ratio, T1DM): 1.20 [0.96–1.50]
t Early 50% Cmax [1, 4]: 28.0 min
t max [1, 4]: 1.07 h
C max (maximum insulin aspart concentration) ([1]; elderly T1DM, least square mean, n = 30): 0.3676 nM
GIRmax, ratio of elderly/younger adults [95% CI] ([2]; age group ratio, T1DM): 0.78 [0.60–1.01]
AUCGIR,0-t, ratio of elderly/younger adults [95% CI] ([2]; age group ratio, T1DM, primary endpoint for faster aspart): 0.85 [0.67–1.07]
AUCGIR,0-t (total glucose-lowering effect) ([2]; elderly T1DM, clamp up to 12 h, least square mean, n = 22): 1012.5 mg/kg
Injection-site reactions ([3]; during the trial): no injection-site reactions
Adverse events of moderate intensity [3, 5]: eight
Serious adverse events [3, 5]: no serious adverse events
Tolerability [3, 5]: well-tolerated
Confirmed hypoglycaemic episodes ([3]; severe (ADA) or plasma glucose <3.1 mmol/L, during the trial): No confirmed hypoglycaemic episodes
